CSC inhib – blocks cancer stem cells; 300,000 compounds, 1.1% hits; inhibition, % at 7.5 µM; cancer stem cell-like cells viability, luminescence; in the data active means inhibition above about 75%; tested in HMLE shEcad cells
CHOP UPR activ – apoptotic UPR (CHOP) activation; activation, % at 10 µM; 330,000 compounds, 0.34% hits; CHO-CHOP luciferase reporter, luminescence; percent of tunicamycin response over DMSO baseline;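 active means at 10 µM dose, activation of 40% or more, normalized to positive control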;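 further: 100% = tunicamycin at 10 µg/mL and 0% = DMSO alone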
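measured by = luciferase luminescence | assay system = CHO-CHOP cells, stable luciferase reporter of PERK-eIF2a-CHOP signalling | amount = 500 reporter cells seeded per well | timing = 6 h compound exposure at 37 °C after overnight seeding | controls = positive tunicamycin 10 µg/mL, negative DMSO alone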
Mdm2-MdmX inh – inhibitors of human Mdm2/MdmX interaction. inhibition, % at 8 µM. 330,000 compounds, 3% hits. SaOS-2 split-luciferase Mdm2/MdmX complementation, luminescence. O15151+Q00987;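 active means inhibition of at least 50% at 8 µM in the primary screen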
XBP1 UPR activ – activators of adaptive arm of unfolded protein response (XBP1); AID 463104; 330,000 compounds, 0.33% hits; activation, % at 20 µM; CHO-XBP1 luciferase reporter, IRE1-XBP1 UPR activation, luminescence; percent of tunicamycin response, DMSO as zero;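 active means versus positive control, 20 µM dose yields 30% or more activation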;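 further: 100% = tunicamycin at 10 µg/mL and 0% = DMSO only wells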
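assay system = CHO-XBP1 luciferase reporter cells | amount = 1000 cells/well | buffer or medium = F12 plus 10% FBS | compound dosing = single point, 20 µM final compound, 1% DMSO | incubation = 16-18 h cell attachment at 37 °C, then 6 h compound exposure | detection = Steady-Glo luminescence read | controls = tunicamycin 10 µg/mL and vehicle-only wells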
SKKanGAS inh – blocks kanamycin growth of S. pyogenes SKKanGAS strain; BacTiter-Glo, 6 h; inhibition, % at 7.5 µM; 300,000 compounds, 1.3% hits; AID 1662;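 active means mean replicate score, as percent of positive control median, at least 50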;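 further: strain carries kanamycin resistance gene driven by streptokinase promoter and grows in 40 µg/ml kanamycin; loss of luminescence reflects streptokinase promoter inhibition or plain growth inhibition; 0% = median of DMSO wells and 100% = positive control at its reference dose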
Beta apoptosis – beta cell apoptosis inhibition. protection from apoptosis, % (test concentration not listed). 300,000 compounds, 0.8% hits. AID 435005. INS-1E cytokine-induced death, ATP luminescence, 48 h; percent of positive-control rescue, neutral wells zero;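 active means Every replicate reaches about 75%, or at least half do and their mean reaches it too, limit read from the data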;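 further: 0% = cytokine-treated negative control wells and 100% = positive control rescue; higher means more ATP so stronger rescue from cytokine killing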
Mdm2-MdmX conf – human Mdm2/MdmX binding inhibition, confirmed; luminescent assay; shares compounds with Mdm2-MdmX inh; 10,000 compounds, 55% hits; inhibition, % at 8 µM; in the data active means inhibition above about 40%
FLuc counter – full-length luciferase inhibition in Mdm2/MdmX counter-screen | SaOS-2 full-length luciferase counterscreen, luminescence | 6,200 compounds, 77% hits | inhibition, % at 8 µM | shares compounds with Mdm2-MdmX inh | AID 504607;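 active means mean inhibition at 8 µM reaching about 37%, which flags the compound as non-specific, limit read from the data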;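 further: p53-null SaOS-2 cells with luciferase driven by a doxycycline-inducible promoter; compound on cells about two nights before reading with doxycycline added after day one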
An asterisk follows results filed as active; ? = inconclusive; nt = not tested or not shown; + = active, no number. Only some compounds are listed: those with a hit (about 4.8% of all), similar ones and a draw of the others.

SMILES	CSC inhib	CHOP UPR activ	Mdm2-MdmX inh	XBP1 UPR activ	SKKanGAS inh	Beta apoptosis	Mdm2-MdmX conf	FLuc counter
CCc1nc(N)c(C#N)c(-c2cccnc2)c1C	6.2	-1.8	18.2	3.4	nt	-5.0	nt	nt
CN1CCC(N(C)C(=O)/C=C/c2cn(-c3ccccc3)nc2-c2cccs2)CC1	42.4	2.4	76.3*	4.2	-1.7	5.1	34.8	67.0*
CC[C@@]12C(=O)N(c3ccc(OC)cc3)C(=O)N1[C@H](c1ccc(Cl)cc1)[C@@H]1C(=O)N(C3CCCCC3)C(=O)[C@@H]12	5.7	1.7	50.0	1.5	2.0	4.4	48.1*	48.9*
CCc1c(C)sc2nc(C(C)C)nc(SCC(=O)N3CCc4ccccc4C3)c12	191.7*	8.1	94.7*	0.7	62.5*	104.8*	57.5*	74.3*
Fc1ccccc1/C=N/Nc1nc(-c2ccccn2)nc2ccccc12	36.5	168.1*	82.0*	4.9	12.2	104.9*	78.0*	57.2*
COc1cc(CNCCc2c[nH]c3ccccc23)ccc1OCc1ccccc1F	+	2.5	90.1*	2.9	-2.0	21.4	18.2	nt
COc1ccc(COC(=O)c2cc([N+](=O)[O-])ccc2N2CCOCC2)cc1F	60.1	0.9	72.2*	10.2	1.2	51.2	77.9*	124.8*
O=[N+]([O-])c1ccc(CN2CCN(Cc3c[nH]c4ccccc34)CC2)cc1	-16.1	-0.6	-3.0	-0.8	nt	3.1	nt	nt
O=C(COC(=O)/C=C/c1ccco1)Nc1cc(S(=O)(=O)N2CCOCC2)ccc1Cl	-18.0	0.7	6.1	-0.4	nt	0.2	nt	nt
COCCN=c1scc(-c2cc(OC)c(OC)c(OC)c2)n1/N=C/c1c(C)[nH]c2ccccc12	114.9*	1.1	58.7*	3.2	17.6	3.9	18.6	nt
CCc1nc(N2CCCC2)c(C#N)c2c1CCCC2	9.9	-1.2	-19.0	-1.8	10.3	-3.1	nt	nt
CN(C)S(=O)(=O)c1ccc(Cl)c(NC(=O)COC(=O)CCC2CCCCC2)c1	-10.5	-0.1	11.5	0.8	nt	4.7	nt	nt
CC[C@@H](C)[C@@H](C(=O)N1CCN(C(=O)OC(C)(C)C)CC1)n1cc(CCCN=C(NC(=O)OC(C)(C)C)NC(=O)OC(C)(C)C)nn1	-1.7	2.8	15.9	-0.5	12.8	-6.4	nt	nt
COc1ccc(NC(=O)N(C)C[C@H]2Oc3ccc(NC(=O)c4ccncc4)cc3C(=O)N([C@H](C)CO)C[C@@H]2C)cc1	nt	3.1	10.9	0.8	nt	50.1	nt	nt
COc1ccc(NC(=O)c2cc(-c3ccccn3)nc3c(C)cc(C)cc23)c(C)c1	0.9	1.7	76.6*	8.9	-2.9	-2.6	46.6*	103.7*
CC(C)(C)c1ccc(/C=N/Nc2cccc(C(=O)O)c2)cc1	-3.9	-6.1	69.8*	-8.0	8.3	-4.4	61.5*	115.9*
CC(OC(=O)c1cc(Br)ccc1O)C(=O)Nc1ccc(S(=O)(=O)N2CCCC2)cc1 (stereo unspecified)	20.5	6.8	63.3*	3.0	-0.6	9.5	43.4*	73.0*
Cc1ccc(C(=O)NCc2ccc(Cl)cc2)cc1S(=O)(=O)N1CCCCC1	nt	-0.7	-17.9	-3.8	nt	-3.4	nt	nt
O=C(NCC1CCCC(CNC(=O)Nc2ccc(Cl)cn2)C1)Nc1ccc(Cl)cn1 (stereo unspecified)	-5.1	3.3	27.2	8.3	36.5	29.5	nt	nt
CC[C@H](C)[C@@H](C(=O)NCCCCCCCCCCC(=O)N1CCN(C(=O)OC(C)(C)C)CC1)n1cc(CCCCN=C(NC(=O)OC(C)(C)C)NC(=O)OC(C)(C)C)nn1	3.7	17.6	63.5*	7.1	nt	112.2*	24.9	nt
COc1cccc(CNn2cnnc2)c1OCc1ccc(F)cc1	nt	-0.6	2.8	-0.2	3.9	-2.7	nt	nt
Cc1cnn(-c2cc(N/N=C/c3cccc(F)c3)ncn2)c1	-14.0	3.9	75.1*	2.1	-3.9	-6.0	25.6	nt
CCOC(=O)c1c(-c2ccc(C)cc2)csc1NC(=O)c1ccc(N2C(=O)CCC2=O)cc1	12.4	-0.6	-7.2	-1.5	44.4	-7.3	nt	nt
O=C(CN1C(=O)S/C(=C/c2ccncc2)C1=O)N1CCOCC1	-4.8	-0.6	65.1*	0.0	-1.3	-7.6	-20.9	nt
Cc1ccc2nc(C)c3c(c2c1)N(c1ccc(F)cc1)CC3	-5.5	-1.4	6.5	-0.9	-2.1	22.8	nt	nt
SMILES	CSC inhib	CHOP UPR activ	Mdm2-MdmX inh	XBP1 UPR activ	SKKanGAS inh	Beta apoptosis	Mdm2-MdmX conf	FLuc counter
COc1ccc(-c2coc3cc4oc(=O)cc(C)c4cc23)cc1F	-11.2	1.8	71.4*	2.8	-13.8	12.1	46.4*	104.8*
CCn1nc(C)c(C(=O)Nc2cc(Oc3cc(C)cc(C)c3)cc([N+](=O)[O-])c2)c1C	70.7	0.5	52.8*	3.1	30.5	13.9	59.5*	51.4*
CCCc1cc(=O)[nH]c(SCC(=O)NC(=O)OCC)n1	-10.5	-0.2	21.9	0.1	6.3	-2.4	nt	nt
COc1ccc(CNCCC(c2ccc(OC(C)C)cc2)C(C)C)cc1OC (stereo unspecified)	-3.5	-1.8	77.2*	-2.1	-1.3	86.5*	50.5*	67.2*
Cc1ccccc1/C=N/n1c(-c2cc(-c3ccccc3)n[nH]2)n[nH]c1=S	9.2	0.8	-30.6	-2.3	6.7	-2.8	nt	nt
COc1cccc(CNC(=O)Cc2ccc(-c3ccccc3)cc2)c1	nt	0.8	66.6*	-2.1	21.5	-0.2	58.9*	61.5*
N#C/C(=C\c1ccc([N+](=O)[O-])o1)c1nc2ccccc2[nH]1	?	-8.4	97.1*	-6.4	31.5	100.1*	69.6*	60.6*
COc1ccc2[nH]c3c(c2c1)CCN1C(=O)C(CC(=O)NCCN2CCOCC2)C[C@H](C(=O)N2CCCCC2)[C@@]31CCc1ccccc1 (stereo partly specified)	nt	2.2	5.7	3.2	nt	nt	nt	nt
COc1ccc(C2=Nn3c(nnc3-c3cc(C)[nH]n3)SC2)cc1	-7.8	1.0	59.6*	7.9	-1.7	-1.8	40.9*	100.2*
O=C(CSc1n[nH]c(-c2ccncc2)n1)Nc1ccc(Cl)c(Cl)c1	12.9	2.6	20.5	0.5	2.1	2.4	nt	nt
COc1cc2c(cc1OC)CN(c1nc(CN3CCCCC3)nc3sc4c(c13)CCCC4)CC2	21.3	0.4	53.2*	1.7	5.8	32.2	44.5*	62.0*
Cc1ccc(-c2nnc(-c3cc(C)on3)o2)cc1	-6.0	-0.6	5.1	-1.5	-6.3	-1.9	nt	nt
COc1ccc(CNC(=O)C(OC(=O)c2ccco2)c2ccc(F)cc2)cc1 (stereo unspecified)	-17.2	0.4	8.1	-0.7	16.7	-1.5	nt	nt
Cc1cc(C)nc(NCCCc2ccccc2)n1	0.2	0.7	-20.4	-1.1	-4.4	-0.9	nt	nt
COc1cccc(C(=O)Nc2nc(-c3ccc(S(=O)(=O)N4CCOCC4)cc3)cs2)c1	28.7	2.1	58.0*	-3.8	9.4	7.4	4.0	nt
COc1ccc(OC)c(-c2nc(C(=O)NCCCN3CCOCC3)cc3c2[nH]c2ccccc23)c1	0.9	-0.5	17.8	1.1	0.1	-0.5	nt	nt
CCCCOc1ccc(C(=O)C(CN2CCOCC2)c2ccccc2)cc1 (stereo unspecified)	111.4*	37.6	94.1*	14.3	1.7	67.2	74.4*	21.1

Screens (PubChem)
